Experimental data from ChEMBL document CHEMBL3272134, “Diastereoisomers of 5,10-methylene-5,6,7,8-tetrahydropteroyl-D-glutamic acid” (J Med Chem, 1977).
Active and inactive are the calls of the source. The calls are words filed in the database; no cut-off is given here.

T1: Thymidylate synthase (Lactobacillus casei) (UniProt P00469)
T1 sequence (whole entry): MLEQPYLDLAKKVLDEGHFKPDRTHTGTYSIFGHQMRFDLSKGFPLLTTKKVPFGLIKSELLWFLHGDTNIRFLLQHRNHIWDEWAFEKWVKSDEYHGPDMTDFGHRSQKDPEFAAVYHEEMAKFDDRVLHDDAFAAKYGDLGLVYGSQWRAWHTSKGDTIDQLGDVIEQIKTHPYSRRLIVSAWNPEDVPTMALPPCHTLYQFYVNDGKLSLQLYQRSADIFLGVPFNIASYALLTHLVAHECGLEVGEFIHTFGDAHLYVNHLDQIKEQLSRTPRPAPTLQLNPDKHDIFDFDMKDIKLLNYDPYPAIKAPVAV


What was measured:
[1] = target: T1, Thymidylate synthase (Lactobacillus casei); assay: Inhibition of Lactobacillus casei thymidylate synthetase at 1.7 x 10^-6 M relative to control; conditions: Lacticaseibacillus casei
[2] = target: T1, Thymidylate synthase (Lactobacillus casei); assay: Inhibition of Lactobacillus casei thymidylate synthetase using dl-5,10-Methylene tetrahydropteroyl-L-glutamate as substrate at 1 x 10^-4 M by spectrophotometric analysis; conditions: Lacticaseibacillus casei
[3] = target: T1, Thymidylate synthase (Lactobacillus casei); assay: Inhibition of Lactobacillus casei thymidylate synthetase using dl-5,10-Methylene tetrahydropteroyl-L-glutamate as substrate at 1 x 10^-4 M relative to control; conditions: Lacticaseibacillus casei
[4] = target: T1, Thymidylate synthase (Lactobacillus casei); assay: Inhibition of Lactobacillus casei thymidylate synthetase using dl-5,10-Methylene tetrahydropteroyl-L-glutamate as substrate at 9.2 x 10^-5 M relative to control; conditions: Lacticaseibacillus casei
[5] = target: T1, Thymidylate synthase (Lactobacillus casei); assay: Inhibition of Lactobacillus casei thymidylate synthetase using dl-5,10-Methylene tetrahydropteroyl-L-glutamate as substrate at 9.2 x 10^-5 M by spectrophotometric analysis; conditions: Lacticaseibacillus casei
Pediococcus [6] = assay: Induction of growth of Pediococcus cerevisiae ATCC 8081 up to 5 ug/mL; format: functional
Pediococcus [7] = assay: Growth inhibition of Pediococcus cerevisiae ATCC 8081 up to 5 ug/mL; format: functional
In short: (§1)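 Media were as follows. L. casei ATCC 7469 was grown on folate assay broth with folate at 1 ng/mL. P. cerevisiae ATCC 8081 was grown on CF assay medium with dl-5-formyltetrahydrofolate at 1 ng/mL. S. faecium ATCC 8043 was grown on Flynn medium with folate at 1 ng/mL.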

Lacticaseibacillus casei [8] = assay: Induction of growth of Lactobacillus casei ATCC 7469 up to 5 ug/mL; format: functional, organism-based
[9] = target: T1, Thymidylate synthase (Lactobacillus casei); assay: Activity of Lactobacillus casei thymidylate synthetase assessed as release of [3H] from [5-3H]-deoxyuridine 5' phosphate at 3 x 10^-4 M; conditions: Lacticaseibacillus casei
Enterococcus faecium [10] = assay: Induction of growth of Streptococcus faecium ATCC 8043 up to 5 ug/mL; format: functional, organism-based
Enterococcus faecium [11] = assay: Growth inhibition of Streptococcus faecium ATCC 8043 up to 5 ug/mL; format: functional, organism-based; in short: as §1
Lacticaseibacillus casei [12] = assay: Growth inhibition of Lactobacillus casei ATCC 7469 up to 5 ug/mL; format: functional, organism-based; in short: as §1
[13] = target: T1, Thymidylate synthase (Lactobacillus casei); assay: Activity of Lactobacillus casei thymidylate synthetase at 3 x 10^-4 M by spectrophotometric analysis; conditions: Lacticaseibacillus casei
[14] = target: T1, Thymidylate synthase (Lactobacillus casei); assay: Inhibition of Lactobacillus casei thymidylate synthetase using dl-5,10-Methylene tetrahydropteroyl-L-glutamate as substrate at 3.3 x 10^-5 M relative to control; conditions: Lacticaseibacillus casei
[15] = target: T1, Thymidylate synthase (Lactobacillus casei); assay: Activity of Lactobacillus casei thymidylate synthetase at 7 x 10^-5 M by spectrophotometric analysis; conditions: Lacticaseibacillus casei
[16] = target: T1, Thymidylate synthase (Lactobacillus casei); assay: Inhibition of Lactobacillus casei thymidylate synthetase using dl-5,10-Methylene tetrahydropteroyl-L-glutamate as substrate at 3.3 x 10^-5 M by spectrophotometric analysis; conditions: Lacticaseibacillus casei
[17] = target: T1, Thymidylate synthase (Lactobacillus casei); assay: Inhibition of Lactobacillus casei thymidylate synthetase using l-5,10-Methylene tetrahydropteroyl-L-glutamate as substrate at 6.3 x 10^-5 M relative to control; conditions: Lacticaseibacillus casei
[18] = target: T1, Thymidylate synthase (Lactobacillus casei); assay: Inhibition of Lactobacillus casei thymidylate synthetase using l-5,10-Methylene tetrahydropteroyl-L-glutamate as substrate at 6.3 x 10^-5 M by spectrophotometric analysis; conditions: Lacticaseibacillus casei
[19] = target: Dihydrofolate reductase (Lactobacillus casei) (UniProt P00381); assay: Inhibition of Lactobacillus casei dihydrofolate reductase using 7,8-Dihydropteroyl-L-glutamate as substrate at 1.5 x 10^-5 M relative to control; conditions: Lacticaseibacillus casei
[20] = target: T1, Thymidylate synthase (Lactobacillus casei); assay: Activity of Lactobacillus casei thymidylate synthetase at 4.5 x 10^-5 M by spectrophotometric analysis; conditions: Lacticaseibacillus casei
[21] = target: T1, Thymidylate synthase (Lactobacillus casei); assay: Inhibition of Lactobacillus casei thymidylate synthetase using dl-5,10-Methylene tetrahydropteroyl-L-glutamate as substrate at 2.4 x 10^-5 M by spectrophotometric analysis; conditions: Lacticaseibacillus casei
[22] = target: Dihydrofolate reductase (Lactobacillus casei) (UniProt P00381); assay: Inhibition of Lactobacillus casei dihydrofolate reductase using 7,8-Dihydropteroyl-L-glutamate as substrate at 1.5 x 10^-5 M by spectrophotometric analysis; conditions: Lacticaseibacillus casei
[23] = target: T1, Thymidylate synthase (Lactobacillus casei); assay: Inhibition of Lactobacillus casei thymidylate synthetase using dl-5,10-Methylene tetrahydropteroyl-L-glutamate as substrate at 2.4 x 10^-5 M relative to control; conditions: Lacticaseibacillus casei
[24] = target: T1, Thymidylate synthase (Lactobacillus casei); assay: Activity of Lactobacillus casei thymidylate synthetase assessed as release of [3H] from [5-3H]-deoxyuridine 5' phosphate at 4.5 x 10^-5 M; conditions: Lacticaseibacillus casei
[25] = target: T1, Thymidylate synthase (Lactobacillus casei); assay: Inhibition of Lactobacillus casei thymidylate synthetase using dl-5,10-Methylene tetrahydropteroyl-L-glutamate as substrate at 1.3 x 10^-5 M by spectrophotometric analysis; conditions: Lacticaseibacillus casei
[26] = target: T1, Thymidylate synthase (Lactobacillus casei); assay: Inhibition of Lactobacillus casei thymidylate synthetase using dl-5,10-Methylene tetrahydropteroyl-L-glutamate as substrate at 1.3 x 10^-5 M relative to control; conditions: Lacticaseibacillus casei
[27] = substrate: Nc1nc(=O)c2c([nH]1)NCC1CN(c3ccc(C(=O)N[C@@H](CCC(=O)O)C(=O)O)cc3)CN21; assay: Activity of Lactobacillus casei thymidylate synthetase by spectrophotometric analysis; conditions: Lacticaseibacillus casei

Dihydrofolate reductase (Lactobacillus casei), sequence (P00381 whole entry): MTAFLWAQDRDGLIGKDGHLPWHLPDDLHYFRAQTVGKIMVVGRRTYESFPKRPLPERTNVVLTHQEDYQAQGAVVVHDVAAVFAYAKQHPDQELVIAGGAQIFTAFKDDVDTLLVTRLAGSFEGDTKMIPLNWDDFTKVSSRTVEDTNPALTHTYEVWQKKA

Row | Molecule | Activity (Pediococcus [6]) | growth inhibition (GI) (Pediococcus [7]) | Activity (Lacticaseibacillus casei [8]) | Activity (Enterococcus faecium [10]) | growth inhibition (GI) (Enterococcus faecium [11]) | growth inhibition (GI) (Lacticaseibacillus casei [12]) | other results
1 | CN(Cc1ccc2nc(N)nc(O)c2c1)c1ccc(C(=O)N[C@@H](CCC(=O)O)C(=O)O)cc1 | – | – | – | – | – | – | inhibition [1]: 83%
2 | Nc1nc(=O)c2c([nH]1)NCC(CNc1ccc(C(=O)N[C@@H](CCC(=O)O)C(=O)O)cc1)=N2 | – | – | – | – | – | – | deltaOD [2]: 0.02 min⁻¹; inhibition [3]: 26%
3 | Nc1nc2c(c(=O)[nH]1)N=C(CNc1ccc(C(=O)N[C@H](CCC(=O)O)C(=O)O)cc1)CN2 | – | – | – | – | – | – | inhibition [4]: 10%; deltaOD [5]: 0.027 min⁻¹
4 | Nc1nc(=O)c2c([nH]1)NCC1CN(c3ccc(C(=O)N[C@@H](CCC(=O)O)C(=O)O)cc3)CN21 (mixture of isomers) | inactive | inactive | inactive | inactive | inactive | inactive | Activity [9]: 71000 cpm; deltaOD [13]: 0.03 min⁻¹
5 | Nc1nc2c(c(=O)[nH]1)N1CN(c3ccc(C(=O)N[C@H](CCC(=O)O)C(=O)O)cc3)CC1CN2 (mixture of isomers) | inactive | inactive | inactive | inactive | inactive | inactive | inhibition [14]: 0%; deltaOD [15]: 0 min⁻¹; deltaOD [16]: 0.03 min⁻¹
6 | Nc1nc(=O)c2c([nH]1)NCC1CN(c3ccc(C(=O)N[C@@H](CCC(=O)O)C(=O)O)cc3)CN21 (stereo in doubt) | inactive | inactive | inactive | inactive | inactive | inactive | inhibition [17]: 14%; deltaOD [18]: 0.02 min⁻¹
7 | Nc1nc2c(c(=O)[nH]1)N1CN(c3ccc(C(=O)N[C@H](CCC(=O)O)C(=O)O)cc3)CC1CN2 (stereo in doubt; form 1) | inactive | inactive | inactive | inactive | inactive | inactive | inhibition [19]: 0%; deltaOD [20]: 0 min⁻¹; deltaOD [21]: 0.03 min⁻¹; deltaOD [22]: 0.032 min⁻¹; inhibition [23]: 0%; Activity [24]: < 2000 cpm
8 | Nc1nc2c(c(=O)[nH]1)N1CN(c3ccc(C(=O)N[C@H](CCC(=O)O)C(=O)O)cc3)CC1CN2 (stereo in doubt; form 2) | inactive | inactive | inactive | inactive | inactive | inactive | inhibition [19]: 0%; deltaOD [20]: 0 min⁻¹; deltaOD [25]: 0.03 min⁻¹; inhibition [26]: 0%; deltaOD [22]: 0.032 min⁻¹; Activity [24]: < 2000 cpm
9 | Thymidylate synthase (Lactobacillus casei), P00469 (protein) MLEQPYLDLAKKVLDEGHFKPDRTHTGTYSIFGHQMRFDLSKGFPLLTTKKVPFGLIKSELLWFLHGDTNIRFLLQHRNHIWDEWAFEKWVKSDEYHGPDMTDFGHRSQKDPEFAAVYHEEMAKFDDRVLHDDAFAAKYGDLGLVYGSQWRAWHTSKGDTIDQLGDVIEQIKTHPYSRRLIVSAWNPEDVPTMALPPCHTLYQFYVNDGKLSLQLYQRSADIFLGVPFNIASYALLTHLVAHECGLEVGEFIHTFGDAHLYVNHLDQIKEQLSRTPRPAPTLQLNPDKHDIFDFDMKDIKLLNYDPYPAIKAPVAV | – | – | – | – | – | – | Km [27]: 15 µM
